Hits are enriched below; roughly 4.5% of the tested compounds scored in any of these assays.
OX1R antag-1 – antagonists of human orexin 1 receptor (OX1R); AID 485270; O43613; OX1R-expressing cells, FRET antagonist read-out; 330,000 compounds, 1.8% hits; inhibition, % at 6.6 µM; in the data active means inhibition mostly above about 38%, no sharp cut-off; inactive means mostly below about 40%;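 further: 0% = agonist challenge alone and 100% = reference antagonist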
Target sequence (O43613 whole entry, looked up): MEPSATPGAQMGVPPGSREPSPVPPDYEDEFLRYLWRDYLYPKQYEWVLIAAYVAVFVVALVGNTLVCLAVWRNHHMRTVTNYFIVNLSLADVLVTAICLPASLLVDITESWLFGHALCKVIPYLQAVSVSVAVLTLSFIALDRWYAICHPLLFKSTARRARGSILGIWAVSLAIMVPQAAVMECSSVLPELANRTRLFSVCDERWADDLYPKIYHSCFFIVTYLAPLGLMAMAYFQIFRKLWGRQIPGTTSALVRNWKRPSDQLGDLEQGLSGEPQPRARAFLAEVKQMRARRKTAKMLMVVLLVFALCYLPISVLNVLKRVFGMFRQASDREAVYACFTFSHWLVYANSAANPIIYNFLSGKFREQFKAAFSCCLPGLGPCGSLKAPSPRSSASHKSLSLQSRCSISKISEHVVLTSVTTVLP
OX1R antag-2 – blocks the human orexin 1 receptor; O43613; CHO/OX1R cells, Fluo-8 calcium fluorescence, orexin A; inhibition, % at 5 µM; 330,000 compounds, 0.43% hits; AID 434989;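 active means inhibition above its plate's threshold, mean inhibition of all tested compounds on the plate plus 3 SD, cut at about 37% in these data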;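 further: 0% = orexin A challenge wells and 100% = SB-334867-A antagonist wells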
GPR7 antag – antagonists of human GPR7 (neuropeptides B/W receptor 1) | P48145 | GPR7-expressing cells, fluorescence antagonist assay | inhibition, % at 4.4 µM | 290,000 compounds, 1.1% hits; in the data active means inhibition above about 16%, passing the limit was not always enough;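 further: cells stimulated with the agonist NPW; 0% = agonist with vehicle and 100% = vehicle without agonist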
TAAR1 agonist – agonists of human TAAR1; Q96RJ0; 360,000 compounds, 0.99% hits; activation, % at 3 µM; CHO RD-HGA16 TAAR1, Fluo-8 calcium fluorescence; vehicle wells 0%, saturating PEA agonist 100%; AID 624467;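 active means activation above the mean activation of all test compounds in the run plus 3 SD, cut at about 38% in these data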
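System: CHO RD-HGA16 cells carrying human TAAR1 plus Gα16; Incubation: 17-24 h seeding, 75 min 37 °C dye, 30 min RT; Measured by: Fluo-8 fluorescence, 5 s baseline then 140 s kinetic read; Control set: DMSO and PEA EC100; Replication: single well for each compound.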
TAAR1 antagonist – antagonists of human TAAR1; inhibition, % at 3 µM; Q96RJ0; AID 624466; CHO RD-HGA16 TAAR1, Fluo-8 calcium fluorescence, antagonist; 360,000 compounds, 1.5% hits;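 active means inhibition above a per-plate cutoff, the mean inhibition of test compounds on that plate plus 3 SD, cut at about 49% in these data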;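 further: 0% = DMSO plus EC80 beta-PEA response and 100% = DMSO alone without agonist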
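Test system: hTAAR1-expressing CHO RD-HGA16 cells, Gα16-coupled; Probe or stimulus: EC80 β-phenethylamine stimulus; Compound dosing: single nominal final test compound concentration of 3 µM; Timing: 140 s kinetic read after compound, 140 s after agonist; Signal: Fluo-8 calcium-sensitive fluorescence; Measure: % inhibition of agonist calcium response; Controls: DMSO and EC80 PEA controls.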
CHO parental Ca – counter-screen: ATP calcium response change in parental CHO cells. inhibition, % at 5.6 µM. AID 463079. 330,000 compounds, 0.63% hits. parental CHO-K1, ATP-induced calcium, Fluo-8 fluorescence;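 active means inhibition above that plate's mean sample inhibition plus 3 SD, cut at about 26% in these data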;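 further: 0% = ATP-challenged DMSO wells and 100% = DMSO wells without ATP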
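Test system: parental CHO cells; detection: calcium-sensitive Fluo-8 fluorescence; evaluation: percent inhibition of calcium signal; also added: ATP as calcium-mobilizing challenge; repeats: one well per compound; control set: ATP-challenged DMSO wells low, unchallenged DMSO wells high; compound: single nominal dose of 5.6 µM per compound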
* marks the source's active call; other numbers are inactive results; x = no result given.

SMILES | OX1R antag-1 | OX1R antag-2 | GPR7 antag | TAAR1 agonist | TAAR1 antagonist | CHO parental Ca
O=C(NC1=NCCS1)c1ccc(-c2ccc(Cl)cc2)o1 | 56* | -21 | 2 | 3 | -9 | -33
Cc1cc(Br)ccc1NC(=O)CN(C)C(=O)C1CCN(c2ncnc3sc(C)c(C)c23)CC1 | x | x | x | 12 | 57* | x
COC(=O)c1cn(-c2nc(C)c3c(n2)CCC3)nn1 | 19 | -13 | -2 | 1 | -8 | 1
CC1CN(C(=O)CCNS(=O)(=O)c2ccc(Br)cc2)CC(C)O1 (stereo unspecified) | 10 | -8 | x | 2 | 5 | 7
Cc1ccc(Sc2ccc(CN3CCCCC3)cc2[N+](=O)[O-])cc1 | 10 | -25 | -6 | 2 | -1 | -13
CCCCCCCC/C=C\CCCCCCCC(=O)NCCc1ccc(O)c(O)c1 | 8 | 16 | x | 14 | 3 | 36*
COc1cc(NC(=O)c2ccco2)c(C(=O)OCC(=O)c2c[nH]c3ccccc23)cc1OC | 41 | 0 | 0 | 17 | 62* | 5
CCOC(=O)c1c(-c2ccccc2)cn2c(C)cc(C)nc12 | 20 | -15 | -4 | 8 | -1 | -7
N#Cc1c(N2CCOCC2)nsc1-c1ccccc1 | 5 | -17 | -7 | -1 | -37 | -3
O=[N+]([O-])c1ccc(-c2nc(-c3ccncc3)no2)cc1 | 64* | -4 | -14 | 2 | -16 | -18
CCOC(=O)Cn1nnc(-c2cc(OC)c(OC)c(OC)c2)n1 | 1 | -10 | -7 | 6 | -1 | -5
O=C1N[C@@H](c2ccccc2)COC(=O)[C@@H](Cc2ccc(F)cc2)CC/C=C/C[C@@H]1CC(=O)N(CCO)Cc1ccccc1 | 6 | -2 | x | 15 | 37 | -28
Cn1nc(C(C)(C)C)cc1C(=O)NCc1ccc2c(c1)OCO2 | 45 | 15 | 13 | 5 | -8 | 48*
O=C(c1cc([N+](=O)[O-])cc([N+](=O)[O-])c1)N1CCCc2ccccc21 | 47 | -24 | -4 | 1 | 3 | -15
CC(/C=N/NC(=O)c1ccc(Br)cc1)=C\c1ccccc1 | 9 | 1 | -9 | 0 | -17 | 66*
COC(=O)C1=C(C)N(C)C(=NCc2ccccc2)NC1c1ccccc1C(F)(F)F (stereo unspecified) | x | x | x | 3 | -15 | x
Cc1cccc(NC(=O)CSc2nncn2N)c1C | x | x | x | 2 | -4 | x
N#C/C(=C\c1ccc(O)cc1)c1nc2ccccc2o1 | 24 | -4 | -3 | 15 | 22 | -2
CCS(=O)(=O)c1ccc2c(c1)N(S(=O)(=O)c1ccc(Cl)cc1)CC(C(=O)O)O2 (stereo unspecified) | 40 | -6 | -4 | 5 | 11 | 0
O=C(O)c1sccc1Oc1ccc(NS(=O)(=O)c2ccccc2)cc1 | -4 | 5 | 14 | 1 | -13 | 5
CC(/C=N/N1CCN(c2ccccn2)CC1)=C\c1ccccc1 | 10 | -27 | 3 | 1 | -5 | -21
COC(=O)C1=C(C)N(Cc2ccccc2)C(=NCc2cccc(C(F)(F)F)c2)N[C@H]1c1cccc(C(F)(F)F)c1 | 2 | 18 | x | x | x | 10
CCN(CC)c1ccc(/C=N/NC(=O)c2cccc(S(=O)(=O)N3CCOCC3)c2)c(O)c1 | 66* | -7 | -5 | 1 | 1 | -11
O=C(Nc1ccc2ccccc2n1)c1ccccc1Br | 42* | -3 | 3 | -4 | -23 | -18
COc1ccc(N2C[C@@]3(O)CC[C@@H](O)[C@@H](OC)[C@@H]3[C@@]2(C)[C@H](O)CC=C(C)C)cc1 | x | x | x | 0 | -7 | x
SMILES | OX1R antag-1 | OX1R antag-2 | GPR7 antag | TAAR1 agonist | TAAR1 antagonist | CHO parental Ca
Cc1cccc(Nc2nc(-c3ccccn3)cs2)n1 | 66* | 20 | -3 | 8 | 26 | -5
O=C1c2ccccc2S(=O)(=O)c2cc(C(=O)N3CCC(O)CC3)ccc21 | 75* | -3 | x | 4 | -5 | 1
Cc1ccccc1NC(=S)NCCc1ccccn1 | 4 | -16 | -3 | 60* | -2 | -2
CC(NCC(O)COc1ccc(Br)cc1)c1ccccc1 (stereo unspecified) | 11 | 5 | 9 | 43* | 3 | -21
Nc1ccc2cc3[nH]c4cc(N)ccc4c3nc2c1 | x | x | x | 78* | 63* | x
CC(=O)Nc1cccc(-c2nnc(-c3ccc(C)cc3)o2)c1 | x | x | -9 | 7 | -11 | x
CC1Cc2ccccc2N1C(=O)C(C)n1cc(C(F)(F)F)cc(Cl)c1=O (stereo unspecified) | 6 | -14 | x | -3 | -7 | -24
COc1ccc(S(=O)(=O)N(C)C)cc1NC(=O)COC(=O)Cn1cnc2ccccc2c1=O | 2 | -4 | x | 2 | -2 | -6
O=C(NCc1ccccc1)c1cccc(COc2ccccc2Cl)c1 | 41 | 21 | 14 | 12 | 45 | 57*
O=C(CCNC(=O)c1ccco1)Nc1ccc(OC(F)F)c(Cl)c1 | 19 | -8 | -12 | 0 | -1 | -5
CC(C)COc1ccc(-c2nn(-c3ccccc3)cc2C(=O)Nc2nccs2)cc1 | 6 | 26 | 9 | 11 | 73* | 39*
COc1cc(/C=N/NC(=O)c2cc3ccccc3[nH]2)ccc1O | 46* | 16 | 10 | 5 | 19 | -7
CCn1cc(C(=O)NC(C)C23CC4CC(CC(C4)C2)C3)cn1 (stereo unspecified) | -2 | -20 | 3 | -1 | 5 | -12
CCS(=O)(=O)c1ccc2c(c1)N(S(C)(=O)=O)CC(C(=O)NC1CC1)O2 (stereo unspecified) | -3 | 4 | 8 | 2 | -5 | 2
O=C(Nc1ccc(Cl)cc1)N1CCC(c2nc(-c3ccccc3Cl)no2)CC1 | 45 | 32 | 1 | 11 | 32 | 37*
C(=C\c1ccccn1)/c1cccnc1 | x | x | -2 | 1 | -6 | x
CNc1nc(NCc2cccc(OC)c2)c2sccc2n1 | x | x | x | 27 | 21 | x
CC(NC(=O)c1ccc(Cl)cc1Cl)C(c1ccccc1)N1CCOCC1 (stereo unspecified) | 14 | -7 | -3 | 5 | -3 | -6
CS(=O)(=O)c1ccc(-n2nnc3ccccc32)c([N+](=O)[O-])c1 | 31 | -21 | -11 | -2 | -9 | -30
